Test results from ChEMBL document CHEMBL1149064, “Tyrosinase inhibitors from Anacardium occidentale fruits” (J Nat Prod, 1994).
Activity calls are given as the source filed them. The calls are words filed in the database; no cut-off is given here.

Key:
[1] = biological target: T1, Tyrosinase (Agaricus bisporus) (UniProt O42713); experiment: Inhibition of mushroom tyrosinase assessed as oxidation of L-DOPA at 0.8 mM
T1 sequence (whole entry): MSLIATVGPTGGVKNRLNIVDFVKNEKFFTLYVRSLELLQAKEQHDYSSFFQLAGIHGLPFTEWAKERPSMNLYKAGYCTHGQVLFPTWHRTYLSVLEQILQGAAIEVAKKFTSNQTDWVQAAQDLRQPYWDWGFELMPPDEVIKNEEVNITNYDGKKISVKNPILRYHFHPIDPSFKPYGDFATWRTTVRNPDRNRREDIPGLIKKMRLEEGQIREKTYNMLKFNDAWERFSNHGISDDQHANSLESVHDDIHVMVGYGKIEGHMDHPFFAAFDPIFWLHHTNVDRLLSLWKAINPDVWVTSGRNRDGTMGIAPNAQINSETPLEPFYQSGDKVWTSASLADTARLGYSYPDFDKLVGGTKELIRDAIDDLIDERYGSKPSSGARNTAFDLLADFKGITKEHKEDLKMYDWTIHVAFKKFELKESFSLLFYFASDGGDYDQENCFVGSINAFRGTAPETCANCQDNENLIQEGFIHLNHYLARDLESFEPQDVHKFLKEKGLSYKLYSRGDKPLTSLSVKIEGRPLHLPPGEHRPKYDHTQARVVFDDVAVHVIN

[2] = biological target: T1, Tyrosinase (Agaricus bisporus); experiment: Inhibition of mushroom tyrosinase assessed as oxidation of L-DOPA
[3] = biological target: T1, Tyrosinase (Agaricus bisporus); experiment: Inhibition of mushroom tyrosinase assessed as oxidation of L-DOPA preincubated for 5 mins before L-DOPA addition
Summary of the method: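 Enzyme (138 units) and sample pre-incubated in 0.1 M phosphate buffer pH 6.8 for 5 min at 25°. Then 0.4 ml of 6.3 mM L-DOPA stock added and the reaction followed at 475 nm for 4 min. Controls: no inhibitor with or without pre-incubation, and inhibitor without pre-incubation.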

[4] = biological target: T1, Tyrosinase (Agaricus bisporus); experiment: Inhibition of mushroom tyrosinase assessed as oxidation of L-DOPA by Lineweaver-Burke plot analysis
Summary of the method: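 Mushroom tyrosinase (138 units) added to L-DOPA (1 ml of 2.5 mM stock) plus sample (DMSO solution diluted 30-fold) in 0.1 M phosphate buffer pH 6.8, after 10 min at 25°. Initial linear rate of dopachrome formation read at 475 nm; double-reciprocal plot of 1/V (1/ΔA475 per min).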

Structure (SMILES)	inhibition [1]	Activity [2]	ID50 [2]	Activity [3]	Activity [4]	Activity [1]
C=CC/C=C\C/C=C\CCCCCCCc1cccc(O)c1C(=O)O (stereo in doubt; 5)	45%	Dose-dependent effect	1.1 mM	Active	Active	–
CCC/C=C\C/C=C\CCCCCCCc1cccc(O)c1C(=O)O	15%	Dose-dependent effect	6 mM	–	–	–
CCCCCC/C=C\CCCCCCCc1cccc(O)c1C(=O)O	15%	Dose-dependent effect	7.5 mM	–	–	–
Oc1cccc(O)c1	34%	–	1.2 mM	–	–	–
C=CC/C=C\C/C=C\CCCCCCCc1cccc(O)c1C(=O)O (stereo in doubt; 8)	15%	Dose-dependent effect	4.2 mM	–	–	–
O=C(O)c1ccccc1O	23%	–	3.9 mM	–	–	–
C=CC/C=C\C/C=C\CCCCCCCc1cc(O)c(C)c(O)c1	16%	–	–	–	–	–
CCCCCCCCCCCCCCCc1cc(O)cc(O)c1	21%	Dose-dependent effect	–	–	–	–
CCCCCC/C=C\CCCCCCCc1cc(O)c(C)c(O)c1	24%	–	–	–	–	–
CCC/C=C\C/C=C\CCCCCCCc1cc(O)c(C)c(O)c1	20%	–	–	–	–	–
OC[C@H]1O[C@@H](Oc2ccc(O)cc2)[C@H](O)[C@@H](O)[C@@H]1O	–	–	6.2 mM	–	–	–
CCCCCCCCCCCCCCCc1cccc(O)c1	–	–	–	–	–	inactive
C=CC/C=C\C/C=C\CCCCCCCc1cc(O)cc(O)c1	88%	Dose-dependent effect	0.04 mM	Active	Active	–
